# Experimental data reported in ChEMBL document CHEMBL5058577, “EUbOPEN Chemogenomics Library 2 (Multiplex)” (2022).
# System: HEK-293T
# Test: Multiplex assay against HEK293T
# Assay type: toxicity, cell-based
# Conditions: human
# In short: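 With compound added, live cells were imaged on a CQ1 microscope at 37°C and 5% CO2; staining with Hoechst33342, BioTracker Green Microtubule Cytoskeleton Dye, MitoTracker Red and Annexin V Alexa Fluor 680 had been done at seeding. The CellPathfinder machine-learning gating scheme split cells into Hoechst high-intensity objects or normal cells, normal cells into healthy, pyknosed or fragmented nuclei, and pyknosed cells into mitotic or apoptotic. The tubulin, mitochondrial-mass and membrane-permeability phenotypes are per cents of healthy-nucleus cells.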
# [1] = 12 h, 1 µM, compound concentration 1 uM, replicate 1
# [2] = 12 h, 1 µM, compound concentration 1 uM, replicate 2
# [3] = 12 h, 10 µM, compound concentration 10 uM, replicate 1
# [4] = 12 h, 10 µM, compound concentration 10 uM, replicate 2
# [5] = 24 h, 1 µM, compound concentration 1 uM, replicate 1
# [6] = 24 h, 1 µM, compound concentration 1 uM, replicate 2
# [7] = 24 h, 10 µM, compound concentration 10 uM, replicate 1
# [8] = 24 h, 10 µM, compound concentration 10 uM, replicate 2
# [9] = 48 h, 1 µM, compound concentration 1 uM, replicate 1
# [10] = 48 h, 1 µM, compound concentration 1 uM, replicate 2
# [11] = 48 h, 10 µM, compound concentration 10 uM, replicate 1
# [12] = 48 h, 10 µM, compound concentration 10 uM, replicate 2
smiles,measurement,setting,value
Cc1cnc(-c2cc(N3CCN(C(=O)CCS(C)(=O)=O)CC3)ncc2Cl)c(C)c1,Population Apoptotic (%),[1],29%
same,Population Fragmented Nuclei (%),[1],6%
same,Population Healthy Nuclei (%),[1],76%
same,Population Hoechst High Intensity Objects (%),[1],4%
same,Population Membrane Permeable-Phenotype (%),[1],0%
same,Population Mitochondria Different-Phenotype (%),[1],50%
same,Population Mitotic Cells (%),[1],70%
same,Population Normal (%),[1],95%
same,Population Pyknosed Nuclei (%),[1],16%
same,Population Tubulin-Different-Phenotype (%),[1],33%
same,Total Cell Count,[1],276
same,Population Apoptotic (%),[2],42%
same,Population Healthy Nuclei (%),[2],75%
same,Population Hoechst High Intensity Objects (%),[2],9%
same,Population Mitochondria Different-Phenotype (%),[2],69%
same,Population Mitotic Cells (%),[2],57%
same,Population Normal (%),[2],90%
same,Population Pyknosed Nuclei (%),[2],17%
same,Population Tubulin-Different-Phenotype (%),[2],24%
same,Total Cell Count,[2],294
same,Population Apoptotic (%),[3],42%
same,Population Fragmented Nuclei (%),[3],7%
same,Population Healthy Nuclei (%),[3],82%
same,Population Hoechst High Intensity Objects (%),[3],10%
same,Population Membrane Permeable-Phenotype (%),[3],0%
same,Population Mitochondria Different-Phenotype (%),[3],47%
same,Population Mitotic Cells (%),[3],57%
same,Population Normal (%),[3],89%
same,Population Pyknosed Nuclei (%),[3],10%
same,Population Tubulin-Different-Phenotype (%),[3],40%
same,Total Cell Count,[3],409
same,Population Apoptotic (%),[4],45%
same,Population Healthy Nuclei (%),[4],75%
same,Population Hoechst High Intensity Objects (%),[4],7%
same,Population Mitochondria Different-Phenotype (%),[4],70%
same,Population Mitotic Cells (%),[4],54%
same,Population Normal (%),[4],92%
same,Population Pyknosed Nuclei (%),[4],17%
same,Population Tubulin-Different-Phenotype (%),[4],39%
same,Total Cell Count,[4],288
same,Population Apoptotic (%),[5],36%
same,Population Fragmented Nuclei (%),[5],8%
same,Population Healthy Nuclei (%),[5],78%
same,Population Hoechst High Intensity Objects (%),[5],2%
same,Population Membrane Permeable-Phenotype (%),[5],1%
same,Population Mitochondria Different-Phenotype (%),[5],30%
same,Population Mitotic Cells (%),[5],63%
same,Population Normal (%),[5],97%
same,Population Pyknosed Nuclei (%),[5],12%
same,Population Tubulin-Different-Phenotype (%),[5],21%
same,Total Cell Count,[5],368
same,Population Apoptotic (%),[6],40%
same,Population Fragmented Nuclei (%),[6],7%
same,Population Healthy Nuclei (%),[6],83%
same,Population Hoechst High Intensity Objects (%),[6],6%
same,Population Membrane Permeable-Phenotype (%),[6],0%
same,Population Mitochondria Different-Phenotype (%),[6],36%
same,Population Mitotic Cells (%),[6],60%
same,Population Normal (%),[6],93%
same,Population Pyknosed Nuclei (%),[6],9%
same,Population Tubulin-Different-Phenotype (%),[6],13%
same,Total Cell Count,[6],413
same,Population Apoptotic (%),[7],33%
same,Population Fragmented Nuclei (%),[7],15%
same,Population Healthy Nuclei (%),[7],76%
same,Population Hoechst High Intensity Objects (%),[7],5%
same,Population Membrane Permeable-Phenotype (%),[7],0%
same,Population Mitochondria Different-Phenotype (%),[7],29%
same,Population Mitotic Cells (%),[7],66%
same,Population Normal (%),[7],94%
same,Population Pyknosed Nuclei (%),[7],8%
same,Population Tubulin-Different-Phenotype (%),[7],31%
same,Total Cell Count,[7],550
same,Population Apoptotic (%),[8],51%
same,Population Fragmented Nuclei (%),[8],7%
same,Population Healthy Nuclei (%),[8],80%
same,Population Mitochondria Different-Phenotype (%),[8],47%
same,Population Mitotic Cells (%),[8],48%
same,Population Pyknosed Nuclei (%),[8],12%
same,Population Tubulin-Different-Phenotype (%),[8],22%
same,Total Cell Count,[8],392
same,Population Apoptotic (%),[9],27%
same,Population Fragmented Nuclei (%),[9],17%
same,Population Healthy Nuclei (%),[9],76%
same,Population Hoechst High Intensity Objects (%),[9],1%
same,Population Membrane Permeable-Phenotype (%),[9],1%
same,Population Mitochondria Different-Phenotype (%),[9],17%
same,Population Mitotic Cells (%),[9],72%
same,Population Normal (%),[9],98%
same,Population Pyknosed Nuclei (%),[9],6%
same,Population Tubulin-Different-Phenotype (%),[9],10%
same,Total Cell Count,[9],718
same,Population Apoptotic (%),[10],34%
same,Population Fragmented Nuclei (%),[10],14%
same,Population Healthy Nuclei (%),[10],78%
same,Population Hoechst High Intensity Objects (%),[10],2%
same,Population Membrane Permeable-Phenotype (%),[10],0%
same,Population Mitochondria Different-Phenotype (%),[10],22%
same,Population Mitotic Cells (%),[10],65%
same,Population Normal (%),[10],97%
same,Population Tubulin-Different-Phenotype (%),[10],6%
same,Total Cell Count,[10],595
same,Population Apoptotic (%),[11],25%
same,Population Fragmented Nuclei (%),[11],14%
same,Population Healthy Nuclei (%),[11],78%
same,Population Hoechst High Intensity Objects (%),[11],4%
same,Population Membrane Permeable-Phenotype (%),[11],0%
same,Population Mitochondria Different-Phenotype (%),[11],23%
same,Population Mitotic Cells (%),[11],74%
same,Population Normal (%),[11],95%
same,Population Pyknosed Nuclei (%),[11],7%
same,Population Tubulin-Different-Phenotype (%),[11],17%
same,Total Cell Count,[11],753
same,Population Apoptotic (%),[12],36%
same,Population Healthy Nuclei (%),[12],77%
same,Population Hoechst High Intensity Objects (%),[12],3%
same,Population Mitochondria Different-Phenotype (%),[12],32%
same,Population Mitotic Cells (%),[12],63%
same,Population Normal (%),[12],96%
same,Population Pyknosed Nuclei (%),[12],8%
same,Population Tubulin-Different-Phenotype (%),[12],15%
same,Total Cell Count,[12],576
